{"source": "ChEMBL document CHEMBL3272064", "about": "“Mode of action and quantitative structure-activity correlations of tuberculostatic drugs of the isonicotinic acid hydrazide type” (J Med Chem, 1976)", "key": {"[1]": {"test": "Dissociation constant, pKa of the compound"}, "[2]": {"test": "Dissociation constant, pKa of the compound at 25 degC by spectrophotometric analysis", "assay_type": "physicochemical", "method_in_brief": "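Determined spectrophotometrically at 25 °C (±1). For the approximate value of the nitro-substituted pyridine, the Hammett acidity function (H0) was used.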"}, "[3]": {"system": "Mycobacterium tuberculosis", "test": "Antibacterial activity against Mycobacterium tuberculosis H37Rv assessed as growth inhibition by two-fold serial dilution method", "assay_type": "functional", "details": "for MIC: Mycobacterium tuberculosis, H37Rv"}, "[4]": {"test": "Retardation factor, Rm of the compound in acetone-water-silica gel layer", "assay_type": "physicochemical", "details": "buffer", "method_in_brief": "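Reversed-phase partition chromatography. The mobile phase was acetone–water; the stationary phase was a silica gel layer impregnated with a paraffin solution in n-hexane.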"}, "[5]": {"system": "Mycobacterium tuberculosis", "test": "Antibacterial activity against Mycobacterium tuberculosis assessed as growth inhibition", "assay_type": "functional", "method_in_brief": "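Liquid-culture serial dilution against M. tuberculosis H37Rv, with √2 dilution steps. The test medium had 0.7% protein content. MIC (μM) was taken as the average of at least two determinations. Isoniazid served as the standard in every experiment. Activity was expressed as 1/MIC.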"}, "[6]": {"test": "1-octanol-phosphate buffer partition coefficient, log P of the compound at pH 7.4", "assay_type": "physicochemical"}, "[7]": {"system": "Mycobacterium tuberculosis", "test": "Antibacterial activity against Mycobacterium tuberculosis assessed as growth inhibition in presence of 16 uM nicotinic acid hydrazide", "assay_type": "functional"}, "[8]": {"system": "Mycobacterium tuberculosis", "test": "microbe, parasite or virus in culture"}, "[9]": {"system": "Mycobacterium tuberculosis", "test": "Antibacterial activity against Mycobacterium tuberculosis using acidic culture media at pH 5.9 assessed as growth inhibition", "assay_type": "functional"}, "[10]": {"system": "Mycobacterium tuberculosis", "test": "Antibacterial activity against Mycobacterium tuberculosis assessed as growth inhibition at pH 7", "assay_type": "functional"}}, "data": [{"smiles": "CCCc1ccccn1", "values": [{"measurement": "pKa", "setting": "[1]", "value": 5.97}]}, {"smiles": "CC(=O)NCc1ccccn1", "values": [{"measurement": "pKa", "setting": "[2]", "value": 4.23}]}, {"smiles": "CCOc1ccccn1", "values": [{"measurement": "pKa", "setting": "[2]", "value": 3.47}]}, {"smiles": "Nc1ccccn1", "note": "[2-AMINOPYRIDINE]", "values": [{"measurement": "pKa", "setting": "[1]", "value": 6.71}]}, {"smiles": "NNC(=O)c1ccnc(-c2ccccc2)c1", "values": [{"measurement": "log(1/MIC)", "setting": "[3]", "value": -1.699}, {"measurement": "Rm", "setting": "[4]", "value": 1.643}]}, {"smiles": "NNC(=O)c1ccnc(Cc2ccccc2)c1", "values": [{"measurement": "log(1/MIC)", "setting": "[3]", "value": -1.585}, {"measurement": "Rm", "setting": "[4]", "value": 1.365}]}, {"smiles": "c1ccc(Cc2ccccn2)cc1", "values": [{"measurement": "pKa", "setting": "[1]", "value": 5.13}]}, {"smiles": "CCc1cc(C(=O)NN)ccn1", "values": [{"measurement": "log(1/MIC)", "setting": "[3]", "value": -1.324}, {"measurement": "Rm", "setting": "[4]", "value": 0.862}]}, {"smiles": "CCN(CC)c1cc(C(=O)NN)ccn1", "values": [{"measurement": "log(1/MIC)", "setting": "[3]", "value": -2.856}, {"measurement": "Rm", "setting": "[4]", "value": 1.383}]}, {"smiles": "CCc1ccccn1", "values": [{"measurement": "pKa", "setting": "[1]", "value": 5.97}]}, {"smiles": "NNC(=O)c1ccncc1", "note": "[ISONIAZID]", "values": [{"measurement": "log(1/MIC)", "setting": "[3]", "value": -0.041}, {"measurement": "MIC", "setting": "[3]", "value": 1.1, "unit": "µM"}, {"measurement": "MIC", "setting": "[5]", "value": 1, "unit": "µM"}, {"measurement": "Rm", "setting": "[4]", "value": 0.372}, {"measurement": "logD", "setting": "[6]", "value": -1.14}, {"measurement": "MIC", "setting": "[7]", "value": 1900, "unit": "µM"}, {"measurement": "MIC", "setting": "[8]", "value": 0.5, "unit": "µM"}]}, {"smiles": "NNC(=O)c1ccnc(N)c1", "values": [{"measurement": "log(1/MIC)", "setting": "[3]", "value": -1.161}, {"measurement": "Rm", "setting": "[4]", "value": 0.32}]}, {"smiles": "CCN(CC)c1ccccn1", "values": [{"measurement": "pKa", "setting": "[2]", "value": 7.32}]}, {"smiles": "CC(=O)NCc1cc(C(=O)NN)ccn1", "values": [{"measurement": "log(1/MIC)", "setting": "[3]", "value": -2.386}, {"measurement": "Rm", "setting": "[4]", "value": 0.34}]}, {"smiles": "COc1cc(C(=O)NN)ccn1", "values": [{"measurement": "log(1/MIC)", "setting": "[3]", "value": -2.185}, {"measurement": "Rm", "setting": "[4]", "value": 0.783}]}, {"smiles": "NNC(=O)c1ccnc(Cl)c1", "values": [{"measurement": "log(1/MIC)", "setting": "[3]", "value": -2.593}, {"measurement": "Rm", "setting": "[4]", "value": 0.63}]}, {"smiles": "NNC(=O)c1ccnc(F)c1", "values": [{"measurement": "log(1/MIC)", "setting": "[3]", "value": -2.415}, {"measurement": "MIC", "setting": "[3]", "value": 260, "unit": "µM"}, {"measurement": "Rm", "setting": "[4]", "value": 0.42}]}, {"smiles": "COc1ccccn1", "values": [{"measurement": "pKa", "setting": "[1]", "value": 3.06}]}, {"smiles": "NNC(=O)c1ccnc([N+](=O)[O-])c1", "values": [{"measurement": "log(1/MIC)", "setting": "[3]", "value": -2.569}, {"measurement": "Rm", "setting": "[4]", "value": 0.577}]}, {"smiles": "C=Cc1ccccn1", "values": [{"measurement": "pKa", "setting": "[1]", "value": 4.98}]}, {"smiles": "CC(=O)Nc1ccccn1", "values": [{"measurement": "pKa", "setting": "[1]", "value": 4.09}]}, {"smiles": "CCOc1cc(C(=O)NN)ccn1", "values": [{"measurement": "log(1/MIC)", "setting": "[3]", "value": -2.655}, {"measurement": "Rm", "setting": "[4]", "value": 0.954}]}, {"smiles": "NNC(=O)c1ccnc(I)c1", "values": [{"measurement": "log(1/MIC)", "setting": "[3]", "value": -2.404}, {"measurement": "Rm", "setting": "[4]", "value": 0.931}]}, {"smiles": "CC(C)Cc1cc(C(=O)NN)ccn1", "values": [{"measurement": "log(1/MIC)", "setting": "[3]", "value": -2.653}, {"measurement": "MIC", "setting": "[3]", "value": 450, "unit": "µM"}, {"measurement": "Rm", "setting": "[4]", "value": 1.366}]}, {"smiles": "CCCc1cc(C(=O)NN)ccn1", "values": [{"measurement": "log(1/MIC)", "setting": "[3]", "value": -1.742}, {"measurement": "Rm", "setting": "[4]", "value": 1.168}]}, {"smiles": "Fc1ccccn1", "values": [{"measurement": "pKa", "setting": "[1]", "value": 0.44}]}, {"smiles": "CC(=O)Nc1cc(C(=O)NN)ccn1", "values": [{"measurement": "log(1/MIC)", "setting": "[3]", "value": -3.332}, {"measurement": "Rm", "setting": "[4]", "value": 0.266}]}, {"smiles": "C=Cc1cc(C(=O)NN)ccn1", "values": [{"measurement": "log(1/MIC)", "setting": "[3]", "value": -1.544}, {"measurement": "Rm", "setting": "[4]", "value": 1.02}]}, {"smiles": "Brc1ccccn1", "values": [{"measurement": "pKa", "setting": "[1]", "value": 0.9}]}, {"smiles": "NNC(=O)c1ccnc(Br)c1", "values": [{"measurement": "log(1/MIC)", "setting": "[3]", "value": -2.79}, {"measurement": "MIC", "setting": "[3]", "value": 616, "unit": "µM"}, {"measurement": "Rm", "setting": "[4]", "value": 0.866}]}, {"smiles": "O=C(O)c1ccncc1", "note": "[ISONICOTINIC ACID]", "values": [{"measurement": "MIC", "setting": "[9]", "value": 128, "unit": "µM"}, {"measurement": "MIC", "setting": "[10]", "value": "> 4", "unit": "mM"}, {"measurement": "pKa", "setting": "[1]", "value": 4.84}]}, {"smiles": "NNC(=O)c1cccnc1", "note": "[NICOTINIC ACID HYDRAZIDE]", "values": [{"measurement": "MIC", "setting": "[5]", "value": 1900, "unit": "µM"}]}, {"smiles": "Cc1cc(C(=O)NN)ccn1", "values": [{"measurement": "log(1/MIC)", "setting": "[3]", "value": -0.716}, {"measurement": "Rm", "setting": "[4]", "value": 0.697}]}]}
